ChEMBL document CHEMBL5058577, “EUbOPEN Chemogenomics Library 2 (Multiplex)” (2022)

Test system: HEK-293T
Test: Multiplex assay against HEK293T
Format: toxicity, cell-based
Details: human
Summary of the method: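 Imaging took place on a CQ1 microscope at 37°C and 5% CO2 once compound had been added to live cells stained at seeding with Hoechst33342, BioTracker Green Microtubule Cytoskeleton Dye, MitoTracker Red and Annexin V Alexa Fluor 680. CellPathfinder machine-learning gating classed cells as Hoechst high-intensity objects or normal cells, classed normal cells as having healthy, pyknosed or fragmented nuclei, and classed pyknosed cells as mitotic or apoptotic. Tubulin, mitochondrial-mass and membrane-permeability phenotypes are per cents of the healthy-nucleus cells.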

[1] = 12 h, 1 µM, compound concentration 1 uM, replicate 1
[2] = 12 h, 1 µM, compound concentration 1 uM, replicate 2
[3] = 12 h, 10 µM, compound concentration 10 uM, replicate 1
[4] = 12 h, 10 µM, compound concentration 10 uM, replicate 2
[5] = 24 h, 1 µM, compound concentration 1 uM, replicate 1
[6] = 24 h, 1 µM, compound concentration 1 uM, replicate 2
[7] = 24 h, 10 µM, compound concentration 10 uM, replicate 1
[8] = 24 h, 10 µM, compound concentration 10 uM, replicate 2
[9] = 48 h, 1 µM, compound concentration 1 uM, replicate 1
[10] = 48 h, 1 µM, compound concentration 1 uM, replicate 2
[11] = 48 h, 10 µM, compound concentration 10 uM, replicate 1
[12] = 48 h, 10 µM, compound concentration 10 uM, replicate 2

With COC(c1ccccc1)(c1ccccc1)[C@H](Oc1nc(C)cc(C)n1)C(=O)O [AMBRISENTAN] as the compound, how does the “Population Apoptotic (%)” value [1] read?
The value was 38%.

And the “Population Fragmented Nuclei (%)” value [1]?
Its value is 7%.

And the “Population Healthy Nuclei (%)” value [1]?
The value was 75%.

And the “Population Hoechst High Intensity Objects (%)” value [1]?
The value was 6%.

What about the “Population Membrane Permeable-Phenotype (%)” value [1] of the same compound?
The value was 0%.

What about the “Population Mitochondria Different-Phenotype (%)” value [1] of the same compound?
Its value is 53%.

And the “Population Mitotic Cells (%)” value [1]?
Its value is 61%.

What about the “Population Normal (%)” value [1] of the same compound?
The value was 93%.

And the “Population Pyknosed Nuclei (%)” value [1]?
The value was 16%.

And the “Population Tubulin-Different-Phenotype (%)” value [1]?
Its value is 30%.

What about the “Total Cell Count” value [1] of the same compound?
The value was 249.

And the “Population Healthy Nuclei (%)” value [2]?
Its value is 81%.

And the “Population Hoechst High Intensity Objects (%)” value [2]?
The value was 11%.

And the “Population Mitochondria Different-Phenotype (%)” value [2]?
The value was 63%.

What about the “Population Normal (%)” value [2] of the same compound?
Its value is 88%.

What about the “Population Pyknosed Nuclei (%)” value [2] of the same compound?
Its value is 10%.

What about the “Population Tubulin-Different-Phenotype (%)” value [2] of the same compound?
Its value is 23%.

What about the “Total Cell Count” value [2] of the same compound?
The value was 326.

What about the “Population Apoptotic (%)” value [3] of the same compound?
The value was 33%.

What about the “Population Fragmented Nuclei (%)” value [3] of the same compound?
Its value is 8%.

And the “Population Healthy Nuclei (%)” value [3]?
The value was 76%.

And the “Population Hoechst High Intensity Objects (%)” value [3]?
Its value is 6%.

And the “Population Membrane Permeable-Phenotype (%)” value [3]?
Its value is 0%.

What about the “Population Mitochondria Different-Phenotype (%)” value [3] of the same compound?
Its value is 47%.

And the “Population Mitotic Cells (%)” value [3]?
The value was 66%.

And the “Population Normal (%)” value [3]?
The value was 93%.

What about the “Population Pyknosed Nuclei (%)” value [3] of the same compound?
The value was 15%.

And the “Population Tubulin-Different-Phenotype (%)” value [3]?
Its value is 23%.

What about the “Total Cell Count” value [3] of the same compound?
Its value is 383.

And the “Population Apoptotic (%)” value [4]?
Its value is 56%.

And the “Population Fragmented Nuclei (%)” value [4]?
Its value is 5%.

And the “Population Healthy Nuclei (%)” value [4]?
The value was 80%.

And the “Population Hoechst High Intensity Objects (%)” value [4]?
Its value is 13%.

And the “Population Mitochondria Different-Phenotype (%)” value [4]?
Its value is 57%.

What about the “Population Mitotic Cells (%)” value [4] of the same compound?
The value was 43%.

What about the “Population Normal (%)” value [4] of the same compound?
The value was 86%.

And the “Population Pyknosed Nuclei (%)” value [4]?
Its value is 14%.

What about the “Population Tubulin-Different-Phenotype (%)” value [4] of the same compound?
Its value is 18%.

And the “Total Cell Count” value [4]?
Its value is 262.

And the “Population Apoptotic (%)” value [5]?
The value was 37%.

And the “Population Fragmented Nuclei (%)” value [5]?
Its value is 9%.

And the “Population Healthy Nuclei (%)” value [5]?
Its value is 76%.

What about the “Population Hoechst High Intensity Objects (%)” value [5] of the same compound?
Its value is 4%.

And the “Population Membrane Permeable-Phenotype (%)” value [5]?
The value was 1%.

What about the “Population Mitochondria Different-Phenotype (%)” value [5] of the same compound?
Its value is 30%.

And the “Population Mitotic Cells (%)” value [5]?
The value was 62%.

What about the “Population Normal (%)” value [5] of the same compound?
Its value is 95%.

What about the “Population Pyknosed Nuclei (%)” value [5] of the same compound?
The value was 14%.

And the “Population Tubulin-Different-Phenotype (%)” value [5]?
Its value is 19%.

What about the “Total Cell Count” value [5] of the same compound?
Its value is 313.

And the “Population Apoptotic (%)” value [6]?
The value was 43%.

What about the “Population Healthy Nuclei (%)” value [6] of the same compound?
Its value is 82%.

What about the “Population Hoechst High Intensity Objects (%)” value [6] of the same compound?
The value was 7%.

What about the “Population Membrane Permeable-Phenotype (%)” value [6] of the same compound?
The value was 0%.

What about the “Population Mitochondria Different-Phenotype (%)” value [6] of the same compound?
The value was 39%.

What about the “Population Mitotic Cells (%)” value [6] of the same compound?
Its value is 56%.

What about the “Population Normal (%)” value [6] of the same compound?
Its value is 92%.

And the “Population Pyknosed Nuclei (%)” value [6]?
The value was 8%.

And the “Population Tubulin-Different-Phenotype (%)” value [6]?
The value was 16%.

What about the “Total Cell Count” value [6] of the same compound?
Its value is 404.

What about the “Population Apoptotic (%)” value [7] of the same compound?
Its value is 30%.

And the “Population Fragmented Nuclei (%)” value [7]?
Its value is 10%.

And the “Population Healthy Nuclei (%)” value [7]?
The value was 73%.

What about the “Population Hoechst High Intensity Objects (%)” value [7] of the same compound?
The value was 4%.

What about the “Population Membrane Permeable-Phenotype (%)” value [7] of the same compound?
The value was 0%.

What about the “Population Mitochondria Different-Phenotype (%)” value [7] of the same compound?
The value was 34%.

What about the “Population Mitotic Cells (%)” value [7] of the same compound?
Its value is 69%.

What about the “Population Normal (%)” value [7] of the same compound?
Its value is 95%.

What about the “Population Pyknosed Nuclei (%)” value [7] of the same compound?
The value was 15%.

And the “Population Tubulin-Different-Phenotype (%)” value [7]?
The value was 18%.

And the “Total Cell Count” value [7]?
The value was 441.

What about the “Population Apoptotic (%)” value [8] of the same compound?
Its value is 44%.

And the “Population Fragmented Nuclei (%)” value [8]?
Its value is 8%.

And the “Population Healthy Nuclei (%)” value [8]?
Its value is 78%.

What about the “Population Hoechst High Intensity Objects (%)” value [8] of the same compound?
Its value is 12%.

What about the “Population Mitochondria Different-Phenotype (%)” value [8] of the same compound?
The value was 41%.

What about the “Population Mitotic Cells (%)” value [8] of the same compound?
Its value is 55%.

And the “Population Normal (%)” value [8]?
The value was 87%.

And the “Population Pyknosed Nuclei (%)” value [8]?
The value was 12%.

What about the “Population Tubulin-Different-Phenotype (%)” value [8] of the same compound?
Its value is 17%.

And the “Total Cell Count” value [8]?
Its value is 318.

And the “Population Apoptotic (%)” value [9]?
The value was 27%.

And the “Population Fragmented Nuclei (%)” value [9]?
The value was 17%.

What about the “Population Healthy Nuclei (%)” value [9] of the same compound?
The value was 72%.

And the “Population Hoechst High Intensity Objects (%)” value [9]?
The value was 2%.

And the “Population Membrane Permeable-Phenotype (%)” value [9]?
The value was 3%.

And the “Population Mitochondria Different-Phenotype (%)” value [9]?
Its value is 22%.

What about the “Population Mitotic Cells (%)” value [9] of the same compound?
Its value is 72%.

What about the “Population Normal (%)” value [9] of the same compound?
The value was 97%.

And the “Population Pyknosed Nuclei (%)” value [9]?
The value was 10%.

And the “Population Tubulin-Different-Phenotype (%)” value [9]?
Its value is 13%.

What about the “Total Cell Count” value [9] of the same compound?
The value was 600.

What about the “Population Apoptotic (%)” value [10] of the same compound?
The value was 40%.

And the “Population Fragmented Nuclei (%)” value [10]?
Its value is 12%.

What about the “Population Healthy Nuclei (%)” value [10] of the same compound?
The value was 80%.

What about the “Population Hoechst High Intensity Objects (%)” value [10] of the same compound?
Its value is 3%.

And the “Population Membrane Permeable-Phenotype (%)” value [10]?
The value was 0%.

And the “Population Mitochondria Different-Phenotype (%)” value [10]?
The value was 23%.

And the “Population Mitotic Cells (%)” value [10]?
Its value is 59%.

And the “Population Normal (%)” value [10]?
The value was 96%.

And the “Population Pyknosed Nuclei (%)” value [10]?
Its value is 7%.

What about the “Population Tubulin-Different-Phenotype (%)” value [10] of the same compound?
Its value is 10%.

What about the “Total Cell Count” value [10] of the same compound?
The value was 605.

And the “Population Apoptotic (%)” value [11]?
The value was 26%.

And the “Population Fragmented Nuclei (%)” value [11]?
Its value is 14%.

What about the “Population Healthy Nuclei (%)” value [11] of the same compound?
The value was 77%.

And the “Population Hoechst High Intensity Objects (%)” value [11]?
The value was 2%.

And the “Population Membrane Permeable-Phenotype (%)” value [11]?
Its value is 1%.

And the “Population Mitochondria Different-Phenotype (%)” value [11]?
The value was 18%.

What about the “Population Mitotic Cells (%)” value [11] of the same compound?
Its value is 73%.

What about the “Population Normal (%)” value [11] of the same compound?
Its value is 97%.

What about the “Population Pyknosed Nuclei (%)” value [11] of the same compound?
The value was 8%.

What about the “Population Tubulin-Different-Phenotype (%)” value [11] of the same compound?
Its value is 13%.

What about the “Total Cell Count” value [11] of the same compound?
The value was 711.

And the “Population Apoptotic (%)” value [12]?
Its value is 53%.

What about the “Population Healthy Nuclei (%)” value [12] of the same compound?
Its value is 79%.

What about the “Population Hoechst High Intensity Objects (%)” value [12] of the same compound?
The value was 7%.

And the “Population Membrane Permeable-Phenotype (%)” value [12]?
The value was 0%.

What about the “Population Mitochondria Different-Phenotype (%)” value [12] of the same compound?
Its value is 27%.

What about the “Population Mitotic Cells (%)” value [12] of the same compound?
The value was 46%.

And the “Population Normal (%)” value [12]?
Its value is 92%.

And the “Population Pyknosed Nuclei (%)” value [12]?
Its value is 5%.

And the “Population Tubulin-Different-Phenotype (%)” value [12]?
Its value is 15%.

And the “Total Cell Count” value [12]?
The value was 480.
